Reference: ChEMBL document CHEMBL4428057, “Discovery, Synthesis, and Evaluation of 2,4-Diaminoquinazolines as a Novel Class of Pancreatic β-Cell-Protective Agents against Endoplasmic Reticulum (ER) Stress” (J Med Chem, 2016)
The source made the active and inactive calls. The calls are words filed in the database; no cut-off is given here.

Legend:
INS1 = assay: Reversal of tunicamycin-induced suppression of INS1 mRNA levels in rat INS-1 cells at 20 uM after 24 hrs by qRT-PCR method; format: functional, cell-based
Method in brief: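 INS-1 cells (4×10^5/well, 6-well plates) given Tm 0.1 µg/mL ± compound 20 µM or DMSO for 24 h. INS1, INS2, PDX1 and MafA mRNA measured by qRT-PCR with rat primers. Means of 3 replicate wells, representative of 3 independent experiments; SD.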

Pancreatic beta cell [1] = assay: Suppression of tunicamycin impaired glucose-stimulated insulin secretion in human Beta cells at 10 to 20 uM preincubated for 48 hrs followed by glucose addition for 1 hr by ELISA; format: functional, cell-based
Method in brief: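 Human islets (50 of equal size) in 96-well plates given Tm 1 µg/mL plus compound for 48 h, preincubated 1 h in KRBH (pH 7.4) with 2.5 mM glucose, then stimulated 1 h with 2.5 or 20 mM glucose. Secreted insulin by human insulin ELISA, normalized to total protein by Bradford.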

[2] = target: T1, Eukaryotic translation initiation factor 2-alpha kinase 3 (Rattus norvegicus) (UniProt Q9Z1Z1); assay: Inhibition of PERK pathway in rat INS-1 cells assessed as reduction in tunicamycin induced ATF4 mRNA levels at 20 uM after 2 to 24 hrs by qRT-PCR method; format: cell-based
T1 sequence (whole entry): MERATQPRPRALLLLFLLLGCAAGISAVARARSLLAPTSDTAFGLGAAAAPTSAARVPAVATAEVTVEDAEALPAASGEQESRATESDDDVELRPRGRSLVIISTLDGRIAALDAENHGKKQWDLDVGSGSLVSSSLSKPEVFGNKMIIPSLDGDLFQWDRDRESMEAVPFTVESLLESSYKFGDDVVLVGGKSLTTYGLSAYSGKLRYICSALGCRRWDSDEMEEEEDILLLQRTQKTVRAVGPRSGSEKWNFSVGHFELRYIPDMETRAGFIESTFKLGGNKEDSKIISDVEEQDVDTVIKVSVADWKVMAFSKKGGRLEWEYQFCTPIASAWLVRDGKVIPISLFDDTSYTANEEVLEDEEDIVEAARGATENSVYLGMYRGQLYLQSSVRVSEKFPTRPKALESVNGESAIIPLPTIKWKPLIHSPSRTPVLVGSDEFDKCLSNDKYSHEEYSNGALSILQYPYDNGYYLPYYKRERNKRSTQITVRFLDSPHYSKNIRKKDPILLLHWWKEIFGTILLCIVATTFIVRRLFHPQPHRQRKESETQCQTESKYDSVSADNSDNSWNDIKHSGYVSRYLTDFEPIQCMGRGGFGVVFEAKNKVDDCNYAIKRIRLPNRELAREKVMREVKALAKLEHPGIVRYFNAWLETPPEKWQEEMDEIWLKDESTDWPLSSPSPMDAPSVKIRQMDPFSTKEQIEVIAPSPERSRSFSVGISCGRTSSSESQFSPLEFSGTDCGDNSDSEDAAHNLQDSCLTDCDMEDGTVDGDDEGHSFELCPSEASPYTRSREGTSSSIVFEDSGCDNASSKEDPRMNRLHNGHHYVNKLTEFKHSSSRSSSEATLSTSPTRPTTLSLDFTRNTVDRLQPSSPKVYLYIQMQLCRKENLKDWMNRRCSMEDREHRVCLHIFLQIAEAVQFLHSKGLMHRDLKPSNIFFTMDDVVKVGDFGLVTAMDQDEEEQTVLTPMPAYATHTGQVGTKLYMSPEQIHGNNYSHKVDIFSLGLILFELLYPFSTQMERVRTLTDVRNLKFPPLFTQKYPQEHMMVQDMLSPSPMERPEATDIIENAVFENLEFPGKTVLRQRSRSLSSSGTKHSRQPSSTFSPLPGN
Method in brief: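 ATF4 or CHOP mRNA measured by qRT-PCR in INS-1 cells treated with Tm 0.1 µg/mL ± compound 20 µM or DMSO for the indicated times. Expressed as fold-increase over untreated control; means of 3 replicate wells, representative of 3 independent experiments, SD.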

Pancreatic beta cell [3] = assay: Decrease in tunicamycin induced apoptosis in human Beta cells assessed as […] insulin cells level at 10 uM after 48 hrs by TUNEL staining based confocal microscopy (reference value: 15%); format: functional; parameters: scale not given: the % may be the effect or the level left
Beta-TC6 = assay: Protection against tunicamycin induced endoplasmic reticulum stress in mouse BetaTC6 cells assessed as increase in cell viability after 72 hrs by CellTiter-Glo assay; format: functional, cell-based
Method in brief: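 βTC6 cells (DMEM, 15% FBS) seeded at 3×10^3/well in 384-well plates with Tm 0.25 µg/mL ± compound or DMSO for 72 h. Viability by CellTiter-Glo (ATP luminescence) or MTT: 3 h with reagent at 37 °C, then 4 h with crystal-dissolving solution, absorbance at 570 nm. 3 replicate wells, 3 experiments.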

Rattus norvegicus = species: Rattus norvegicus; assay: Inhibition of IRE1alpha in rat INS-1 cells assessed as suppression of tunicamycin induced spliced XBP1 mRNA levels in at 20 uM after 4 to 24 hrs by agarose gel electrophoresis based RT-PCR method; format: cell-based
Method in brief: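 Total XBP1 mRNA amplified by RT-PCR from INS-1 cells treated with Tm 0.1 µg/mL ± compound 20 µM or DMSO for the indicated times. Unspliced and spliced forms resolved on agarose gel; cyclophilin A as internal control. Representative of 3 independent experiments.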

For COc1ccc(CNc2nc(N3CCCCC3CO)nc3ccccc23)cc1 (racemic), the Activity (INS1) was “Active”, the Activity (Pancreatic beta cell [1]) was “Active” and the inhibition [2] was “Active”. For the same compound, the Activity (Pancreatic beta cell [3]) was 3.5%, the Activity (Beta-TC6) was “Dose-dependent effect” and the inhibition (Rattus norvegicus) was “Active”.
